Measurements taken from article PMC3268052 (Journal of Molecular Biology, 2011).
Read-outs that look alike come from different tables or passages of the source. One block for each molecule: values may come before it.

Columns and labels:
PKR [1] = target: T1, PKR (Homo sapiens, UniProt P19525); experiment: PKR autophosphorylation activation assay; assay type: biochemical; settings: 100 nM PKR, P50 buffer, 0.4 mM ATP, 20 min, 32 °C
How it was run: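 Autophosphorylation of 100 nM PKR with heparin oligosaccharide activators over a concentration range. P50 buffer: 20 mM Hepes pH 7.5, 50 mM KCl, 5 mM MgCl2, 0.1 mM TCEP. Reactions contained 0.4 mM ATP plus 2 μCi [γ-32P]ATP and ran 20 min at 32 °C. Background autophosphorylation without activator and a 40-bp dsRNA (100 nM) served as references.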

PKR [2] = target: T1, PKR; experiment: Sedimentation velocity; assay type: binding; settings: for s(P2H2) / s(PH): uncorrected
PKR [3] = target: T1, PKR; assay type: binding
How it was run: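 PKR was purified via heparin–Sepharose then hydroxyapatite and titrated into 15 nM BODIPY-labeled heparin oligosaccharides (dp2–dp8) in AU75 buffer, pH 7.5, 20 °C; NaCl was raised to 100 or 125 mM where noted. Excitation 488 nm and emission 515 nm, 6 nm bandwidths. Each point averages three 5-s background-corrected reads, with 5 min equilibration. Kd came from a hyperbolic fit, and fold-difference is the ratio of Kd values.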

PKR [4] = target: T1, PKR; experiment: Fluorescence anisotropy competition of bdp8 with unlabeled dp8; assay type: binding; settings: competition of 500 nM bdp8 + 500 nM PKR with unlabeled ligand
How it was run: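 Unlabeled heparin oligosaccharide was titrated against 500 nM BODIPY-labeled oligosaccharide plus 500 nM PKR. Run in AU75 buffer (75 mM NaCl, 20 mM Hepes, 0.1 mM EDTA, 0.1 mM TCEP, pH 7.5) at 20 °C. Anisotropy read at excitation 488 nm and emission 515 nm, with 5 min equilibration between points. The competition curve was fitted to yield Kd, which sets the fixed β11 value.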

PKR [5] = target: T1, PKR; experiment: analytical ultracentrifugation; settings: cited from earlier work
PKR [6] = target: T1, PKR; settings: cited from earlier work
[7] = target: the molecule itself; experiment: sedimentation velocity analytical ultracentrifugation
[8] = Model A with L22 fixed equal to L20, SV

T1 sequence (P19525 whole entry): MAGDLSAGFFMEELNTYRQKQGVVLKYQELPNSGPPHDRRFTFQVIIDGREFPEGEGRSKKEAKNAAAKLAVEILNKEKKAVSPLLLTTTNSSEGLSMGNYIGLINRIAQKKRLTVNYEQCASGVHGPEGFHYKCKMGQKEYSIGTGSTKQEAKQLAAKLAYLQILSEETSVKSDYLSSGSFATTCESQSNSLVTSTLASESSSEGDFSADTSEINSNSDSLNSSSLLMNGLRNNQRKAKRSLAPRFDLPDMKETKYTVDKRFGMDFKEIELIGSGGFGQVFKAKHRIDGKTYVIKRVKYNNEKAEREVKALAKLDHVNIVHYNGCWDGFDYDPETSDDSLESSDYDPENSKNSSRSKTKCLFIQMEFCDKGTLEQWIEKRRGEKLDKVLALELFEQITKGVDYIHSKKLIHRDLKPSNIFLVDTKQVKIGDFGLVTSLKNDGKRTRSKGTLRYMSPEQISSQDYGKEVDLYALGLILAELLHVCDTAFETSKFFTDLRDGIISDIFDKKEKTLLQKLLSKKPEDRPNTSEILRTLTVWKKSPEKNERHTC

- Activation of PKR autophosphorylation (PKR [1]): stimulated
- Enhancement of PKR dimerization affinity (PKR [2]): about 4 fold
- g(s*) peak maximum (PKR [2]; 60 μM dp8, 2 μM PKR): ~ 4.0 S
- g(s*) peak maximum (PKR [2]; 60 μM dp8, 16 μM PKR): about 4.4 S
- s(P2H2) (PKR [2]; [8]): 6.21 Svedbergs
- s(PH) (PKR [2]; [8]): 4.14 Svedbergs
- s(P2H2) (PKR [2]; Model A, SV): 5.98 Svedbergs
- s(PH) (PKR [2]; Model A, SV): 3.98 Svedbergs
- Frictional ratio f/f0 of PKR upon binding of dp8 (PKR [2]; decrease from 1.56 for free PKR monomer): 1.47
- Kd (PKR [3]; 15 nM labeled heparin oligosaccharide, 75 mM NaCl, 20 °C, hyperbolic fit): 0.224 µM
- Kd (PKR [3]; 100 mM NaCl): 2.61 ± 0.05 µM
- Kd (PKR [3]; 125 mM NaCl): 19 ± 1.9 µM
- Kd (PKR [4]): 0.262 ± 0.021 µM
Molecule: heparin octasaccharide [dp8]

Molecule: PKR (from UniProt P19525)
- Kd (PKR [5]): 500 µM

- Fold weaker binding affinity than dp8 (PKR [3]): ~150 fold
- Kd (PKR [3]; BODIPY-labeled oligosaccharide, 75 mM NaCl): 32.6 ± 7.4 µM
Molecule: heparin disaccharide [dp2]

- Activation of PKR autophosphorylation (PKR [1]): stimulated
Molecule: heparin hexasaccharide [dp6]
- Activation of PKR, relative activity in earlier studies (PKR [6]): considerably less active than dp8

B1: PKR (protein)
chain: AGDLSAGFFMEELNTYRQKQGVVLKYQELPNSGPPHDRRFTFQVIIDGREFPEGEGRSKKEAKNAAAKLAVEILNKEKKAVSPLLLTTTNSSEGLSMGNYIGLINRIAQKKRLTVNYEQCASGVHGPEGFHYKCKMGQKEYSIGTGSTKQEAKQLAAKLAYLQILSEETSVKSDYLSSGSFATTCESQSNSLVTSTLASESSSEGDFSADTSEINSNSDSLNSSSLLMNGLRNNQRKAKRSLAPRFDLPDMKETKYTVDKRFGMDFKEIELIGSGGFGQVFKAKHRIDGKTYVIKRVKYNNEKAEREVKALAKLDHVNIVHYNGCWDGFDYDPETSDDSLESSDYDPENSKNSSRSKTKCLFIQMEFCDKGTLEQWIEKRRGEKLDKVLALELFEQITKGVDYIHSKKLIHRDLKPSNIFLVDTKQVKIGDFGLVTSLKNDGKRTRSKGTLRYMSPEQISSQDYGKEVDLYALGLILAELLHVCDTAFETSKFFTDLRDGIISDIFDKKEKTLLQKLLSKKPEDRPNTSEILRTLTVWKKSPEKNERHTC
- Kd [7]: 404 µM
